Converted amounts (≈) assume the structure as drawn. The source made the active and inactive calls. The calls are words filed in the database; no cut-off is given here.
Legend:
Salmonella typhimurium [1] = test: Antimicrobial activity against Salmonella Typhimurium at 1 umol/disk after 24 hrs by disk diffusion assay; type: functional, organism-based; conditions: Salmonella enterica subsp. enterica serovar Typhimurium
Procedure, shortened: (§1)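 Disc diffusion on 4 mm filter discs. Bacteria are grown overnight in LB at 28 C, then adjusted in saline to 1.0 × 10^5 cfu/ml. The suspension is mixed into top agar over peptone agar plates. Plates are incubated 24 h at 28 C, and growth-inhibition zone diameter is measured. Streptomycin and ampicillin controls are applied from a 1 mg/ml stock. Tests are done in duplicate.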

Enterobacter cloacae [2] = test: Antimicrobial activity against Enterobacter cloacae at 10 ug/disk after 24 hrs by disk diffusion assay; type: functional; procedure, shortened: as §1
Pseudomonas aeruginosa [3] = test: Antimicrobial activity against Pseudomonas aeruginosa at 1 umol/spot after 18 hrs by TLC-bioautographic method; type: functional
Procedure, shortened: (§2)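 TLC bioautography. Samples are spotted on silica gel TLC plates, then sprayed with bacteria (1.0 × 10^5 cfu/ml) in tryptic soy broth. Plates are incubated 18 h at 37 C and sprayed with 3% aqueous p-iodonitrotetrazolium violet. After a further 3 h, growth is stopped with 70% EtOH. White zones on a pink background are scored as inhibition-zone diameter with standard errors.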

Enterobacter cloacae [4] = test: Antimicrobial activity against Enterobacter cloacae at 1 umol/disk after 24 hrs by disk diffusion assay; type: functional; procedure, shortened: as §1
Staphylococcus aureus [5] = test: Antimicrobial activity against Staphylococcus aureus at 1 umol/spot after 18 hrs by TLC-bioautographic method; type: functional; procedure, shortened: as §2
Micrococcus flavus [6] = test: Antimicrobial activity against Micrococcus flavus at 1 umol/disk after 24 hrs by disk diffusion assay; type: functional; procedure, shortened: as §1
Listeria monocytogenes [7] = test: Antimicrobial activity against Listeria monocytogenes at 10 ug/disk after 24 hrs by disk diffusion assay; type: functional; procedure, shortened: as §1
Salmonella typhimurium [8] = test: Antimicrobial activity against Salmonella Typhimurium at 10 ug/disk after 24 hrs by disk diffusion assay; type: functional, organism-based; conditions: Salmonella enterica subsp. enterica serovar Typhimurium; procedure, shortened: as §1
Pseudomonas aeruginosa [9] = test: Antimicrobial activity against Pseudomonas aeruginosa at 10 ug/disk after 24 hrs by disk diffusion assay; type: functional; procedure, shortened: as §1
Staphylococcus aureus [10] = test: Antimicrobial activity against Staphylococcus aureus at 1 umol/disk after 24 hrs by disk diffusion assay; type: functional; procedure, shortened: as §1
Enterobacter cloacae [11] = test: Antimicrobial activity against Enterobacter cloacae after 24 hrs by microdilution technique; type: functional
Procedure, shortened: (§3)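 Broth microdilution in LB medium. Inoculum is 1.0 × 10^4 cfu per well, from a saline-adjusted suspension of 1.0 × 10^5 cfu/ml. Compounds are dissolved in DMSO. Incubated 24 h at 28 C. MIC is the lowest concentration with no visible growth under a binocular microscope. MBC is read by subculture into fresh broth for 72 h, with no growth taken as 99.5% kill. OD is read at 655 nm.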

Micrococcus flavus [12] = test: Antimicrobial activity against Micrococcus flavus after 24 hrs by microdilution technique; type: functional; procedure, shortened: as §3
Micrococcus flavus [13] = test: Antimicrobial activity against Micrococcus flavus at 10 ug/disk after 24 hrs by disk diffusion assay; type: functional; procedure, shortened: as §1
Escherichia coli [14] = test: Antimicrobial activity against Escherichia coli at 10 ug/disk after 24 hrs by disk diffusion assay; type: functional; procedure, shortened: as §1
Staphylococcus aureus [15] = test: Antimicrobial activity against Staphylococcus aureus after 24 hrs by microdilution technique; type: functional; procedure, shortened: as §3
Bacillus cereus [16] = test: Antimicrobial activity against Bacillus cereus at 1 umol/spot after 18 hrs by TLC-bioautographic method; type: functional; procedure, shortened: as §2
Salmonella typhimurium [17] = test: Antimicrobial activity against Salmonella Typhimurium at 1 umol/spot after 18 hrs by TLC-bioautographic method; type: functional, Salmonella enterica subsp. enterica serovar Typhimurium; procedure, shortened: as §2
Escherichia coli [18] = test: Antimicrobial activity against Escherichia coli after 24 hrs by microdilution technique; type: functional; procedure, shortened: as §3
Escherichia coli [19] = test: Antimicrobial activity against Escherichia coli at 1 umol/disk after 24 hrs by disk diffusion assay; type: functional; procedure, shortened: as §1
Salmonella typhimurium [20] = test: Antimicrobial activity against Salmonella Typhimurium after 24 hrs by microdilution technique; type: functional, Salmonella enterica subsp. enterica serovar Typhimurium; conditions: Salmonella enterica; procedure, shortened: as §3
Enterobacter cloacae [21] = test: Antimicrobial activity against Enterobacter cloacae at 1 umol/spot after 18 hrs by TLC-bioautographic method; type: functional; procedure, shortened: as §2
Bacillus cereus [22] = test: Antimicrobial activity against Bacillus cereus at 10 ug/disk after 24 hrs by disk diffusion assay; type: functional; procedure, shortened: as §1
Pseudomonas aeruginosa [23] = test: Antimicrobial activity against Pseudomonas aeruginosa at 1 umol/disk after 24 hrs by disk diffusion assay; type: functional; procedure, shortened: as §1
Pseudomonas aeruginosa [24] = test: Antimicrobial activity against Pseudomonas aeruginosa after 24 hrs by microdilution technique; type: functional; procedure, shortened: as §3
Listeria monocytogenes [25] = test: Antimicrobial activity against Listeria monocytogenes after 24 hrs by microdilution technique; type: functional; procedure, shortened: as §3
Listeria monocytogenes [26] = test: Antimicrobial activity against Listeria monocytogenes at 1 umol/spot after 18 hrs by TLC-bioautographic method; type: functional; procedure, shortened: as §2
Micrococcus flavus [27] = test: Antimicrobial activity against Micrococcus flavus at 1 umol/spot after 18 hrs by TLC-bioautographic method; type: functional; procedure, shortened: as §2
Bacillus cereus [28] = test: Antimicrobial activity against Bacillus cereus after 24 hrs by microdilution technique; type: functional; procedure, shortened: as §3
Bacillus cereus [29] = test: Antimicrobial activity against Bacillus cereus at 1 umol/disk after 24 hrs by disk diffusion assay; type: functional; procedure, shortened: as §1
Staphylococcus aureus [30] = test: Antimicrobial activity against Staphylococcus aureus at 10 ug/disk after 24 hrs by disk diffusion assay; type: functional; procedure, shortened: as §1
Listeria monocytogenes [31] = test: Antimicrobial activity against Listeria monocytogenes at 1 umol/disk after 24 hrs by disk diffusion assay; type: functional; procedure, shortened: as §1
Escherichia coli [32] = test: Antimicrobial activity against Escherichia coli at 1 umol/spot after 18 hrs by TLC-bioautographic method; type: functional; procedure, shortened: as §2

Structure (SMILES)	inhibition zone (IZ) (Salmonella typhimurium [1])	inhibition zone (IZ) (Enterobacter cloacae [2])	inhibition zone (IZ) (Pseudomonas aeruginosa [3])	inhibition zone (IZ) (Enterobacter cloacae [4])	inhibition zone (IZ) (Staphylococcus aureus [5])	inhibition zone (IZ) (Micrococcus flavus [6])	inhibition zone (IZ) (Listeria monocytogenes [7])	inhibition zone (IZ) (Salmonella typhimurium [8])	inhibition zone (IZ) (Pseudomonas aeruginosa [9])	inhibition zone (IZ) (Staphylococcus aureus [10])	MBC (Enterobacter cloacae [11]) [µM]	MIC (Enterobacter cloacae [11]) [µM]	MBC (Micrococcus flavus [12]) [µM]	MIC (Micrococcus flavus [12]) [µM]	MBC (Staphylococcus aureus [15]) [µM]	MIC (Staphylococcus aureus [15]) [µM]	inhibition zone (IZ) (Bacillus cereus [16])	MBC (Escherichia coli [18]) [µM]	MIC (Escherichia coli [18]) [µM]	inhibition zone (IZ) (Escherichia coli [19])	further results
N#Cc1c(-c2ccc(Cl)cc2)cc(-c2ccc(Nc3nc(Nc4ccccc4)nc(Nc4ccccc4)n3)cc2)nc1N	inactive	inactive	0.09 millimeter	inactive	inactive	0.04 millimeter	inactive	inactive	inactive	inactive	344 (≈ 200 µg/mL)	172 (≈ 100 µg/mL)	344 (≈ 200 µg/mL)	172 (≈ 100 µg/mL)	344 (≈ 200 µg/mL)	172 (≈ 100 µg/mL)	inactive	344 (≈ 200 µg/mL)	172 (≈ 100 µg/mL)	0.04 millimeter	zone of inhibition at 10 µg/disc (Micrococcus flavus [13]; read-out: IZ): 7 mm; zone of inhibition at 10 µg/disc (Escherichia coli [14]; read-out: IZ): 7 mm; inhibition zone (IZ) (Salmonella typhimurium [17]): 0.08 millimeter; MBC (Salmonella typhimurium [20]): 344 µM (≈ 200 µg/mL); MIC (Salmonella typhimurium [20]): 172 µM (≈ 100 µg/mL); inhibition zone (IZ) (Enterobacter cloacae [21]): 0.08 millimeter; inhibition zone (IZ) (Bacillus cereus [22]): inactive; inhibition zone (IZ) (Pseudomonas aeruginosa [23]): inactive; MBC (Pseudomonas aeruginosa [24]): 688 µM (≈ 400 µg/mL); MIC (Pseudomonas aeruginosa [24]): 688 µM (≈ 400 µg/mL); MBC (Listeria monocytogenes [25]): 688 µM (≈ 400 µg/mL); MIC (Listeria monocytogenes [25]): 688 µM (≈ 400 µg/mL); inhibition zone (IZ) (Listeria monocytogenes [26]): 0.08 millimeter; inhibition zone (IZ) (Micrococcus flavus [27]): 0.07 millimeter; MBC (Bacillus cereus [28]): 344 µM (≈ 200 µg/mL); MIC (Bacillus cereus [28]): 172 µM (≈ 100 µg/mL); inhibition zone (IZ) (Bacillus cereus [29]): inactive; inhibition zone (IZ) (Staphylococcus aureus [30]): inactive; inhibition zone (IZ) (Listeria monocytogenes [31]): inactive; inhibition zone (IZ) (Escherichia coli [32]): 0.09 millimeter
Nc1nc(-c2ccc(Nc3nc(Nc4ccccc4)nc(Nc4ccccc4)n3)cc2)cc(-c2ccc([N+](=O)[O-])cc2)n1	inactive	inactive	inactive	inactive	inactive	inactive	inactive	inactive	inactive	inactive	352 (≈ 200 µg/mL)	176 (≈ 100 µg/mL)	704 (≈ 400 µg/mL)	352 (≈ 200 µg/mL)	352 (≈ 200 µg/mL)	176 (≈ 100 µg/mL)	inactive	352 (≈ 200 µg/mL)	176 (≈ 100 µg/mL)	inactive	inhibition zone (IZ) (Micrococcus flavus [13]): inactive; inhibition zone (IZ) (Escherichia coli [14]): inactive; inhibition zone (IZ) (Salmonella typhimurium [17]; Salmonella enterica subsp. enterica serovar Typhimurium): inactive; MBC (Salmonella typhimurium [20]): 704 µM (≈ 400 µg/mL); MIC (Salmonella typhimurium [20]): 352 µM (≈ 200 µg/mL); inhibition zone (IZ) (Enterobacter cloacae [21]): inactive; inhibition zone (IZ) (Bacillus cereus [22]): inactive; inhibition zone (IZ) (Pseudomonas aeruginosa [23]): inactive; MBC (Pseudomonas aeruginosa [24]): 704 µM (≈ 400 µg/mL); MIC (Pseudomonas aeruginosa [24]): 352 µM (≈ 200 µg/mL); MBC (Listeria monocytogenes [25]): 704 µM (≈ 400 µg/mL); MIC (Listeria monocytogenes [25]): 704 µM (≈ 400 µg/mL); inhibition zone (IZ) (Listeria monocytogenes [26]): 0.1 millimeter; inhibition zone (IZ) (Micrococcus flavus [27]): 0.07 millimeter; MBC (Bacillus cereus [28]): 352 µM (≈ 200 µg/mL); MIC (Bacillus cereus [28]): 176 µM (≈ 100 µg/mL); inhibition zone (IZ) (Bacillus cereus [29]): inactive; inhibition zone (IZ) (Staphylococcus aureus [30]): inactive; inhibition zone (IZ) (Listeria monocytogenes [31]): inactive; inhibition zone (IZ) (Escherichia coli [32]): inactive

— ChEMBL document CHEMBL1154716, “Synthesis of some new S-triazine based chalcones and their derivatives as potent antimicrobial agents” (2010)
